Source: PubChem (several laboratories)
A selection: hits, their analogues and other compounds. The true share with any hit is near 1.8%.
TDP2 absorb: blocks human TDP2 phosphodiesterase activity; 0.34% of 370,000 active; O95551; inhibition, % at 12.8 µM; AID 720702; recombinant TDP2, T5PNP hydrolysis, p-nitrophenol absorbance 415 nm;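 active = inhibition above the mean of all tested compounds plus 3 SD, set per campaign, cut at about 25% in these data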;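 note: 0% = DMSO with enzyme and 100% = buffer with substrate but no TDP2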
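Assay system: Recombinant human TDP2 | Quantity: 120 nM TDP2 per well | Incubation: 2 h at 37 °C | Signal: Epi absorbance | Evaluation: Percent inhibition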
CTSL1 counter: blocks F. hepatica cathepsin L1 in PFM18AAP counter-screen | recombinant F. hepatica cathepsin L1, Z-Leu-Arg-MCA fluorescence | inhibition, % at 5.96 µM | 0.49% of 300,000 active;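 active = inhibition above the mean of all tested compounds plus 3 SD, set per screening campaign, cut at about 17% in these data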;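 note: 0% = plate median of test compound wells and 100% = 1 µM Z-Phe-Ala-diazomethylketone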
GSTO1 inh: GSTO1 inhibition, counter-screen for RBBP9 inhibitors; recombinant GSTO1, activity-based probe fluorescence polarization; inhibition, % at 5.96 µM; 1.1% of 300,000 active; AID 1974;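 active = inhibition above the campaign mean inhibition plus 3 SD, cut at about 35% in these data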;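 note: 0% = GSTO1-1 with DMSO and 100% = wells lacking GSTO1-1 enzyme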
PAD4 inh: PAD4 (human) enzyme inhibition. Q9UM07. recombinant PAD4, RCA probe fluorescence polarization. inhibition, % at 6.36 µM. 0.41% of 330,000 active. AID 485272;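 active = percent inhibition above a cutoff equal to the mean of all tested compounds plus 3 SD, cut at about 15% in these data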;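 note: 0% = PAD4 with RCA probe and DMSO and 100% = probe without PAD4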
Apaf1 inhib: human Apaf-1 inhibition; O14727; inhibition, % at 20 µM; AID 489030; 0.71% of 330,000 active; reconstituted apoptosome caspase-3 activity, DEVD-Rh110 fluorescence; active = inhibition of at least 40% at 20 µM;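 note: plate controls were DMSO wells for no effect and DEVD-CHO caspase inhibitor wells for full effect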
Target sequence (O14727 whole entry, looked up): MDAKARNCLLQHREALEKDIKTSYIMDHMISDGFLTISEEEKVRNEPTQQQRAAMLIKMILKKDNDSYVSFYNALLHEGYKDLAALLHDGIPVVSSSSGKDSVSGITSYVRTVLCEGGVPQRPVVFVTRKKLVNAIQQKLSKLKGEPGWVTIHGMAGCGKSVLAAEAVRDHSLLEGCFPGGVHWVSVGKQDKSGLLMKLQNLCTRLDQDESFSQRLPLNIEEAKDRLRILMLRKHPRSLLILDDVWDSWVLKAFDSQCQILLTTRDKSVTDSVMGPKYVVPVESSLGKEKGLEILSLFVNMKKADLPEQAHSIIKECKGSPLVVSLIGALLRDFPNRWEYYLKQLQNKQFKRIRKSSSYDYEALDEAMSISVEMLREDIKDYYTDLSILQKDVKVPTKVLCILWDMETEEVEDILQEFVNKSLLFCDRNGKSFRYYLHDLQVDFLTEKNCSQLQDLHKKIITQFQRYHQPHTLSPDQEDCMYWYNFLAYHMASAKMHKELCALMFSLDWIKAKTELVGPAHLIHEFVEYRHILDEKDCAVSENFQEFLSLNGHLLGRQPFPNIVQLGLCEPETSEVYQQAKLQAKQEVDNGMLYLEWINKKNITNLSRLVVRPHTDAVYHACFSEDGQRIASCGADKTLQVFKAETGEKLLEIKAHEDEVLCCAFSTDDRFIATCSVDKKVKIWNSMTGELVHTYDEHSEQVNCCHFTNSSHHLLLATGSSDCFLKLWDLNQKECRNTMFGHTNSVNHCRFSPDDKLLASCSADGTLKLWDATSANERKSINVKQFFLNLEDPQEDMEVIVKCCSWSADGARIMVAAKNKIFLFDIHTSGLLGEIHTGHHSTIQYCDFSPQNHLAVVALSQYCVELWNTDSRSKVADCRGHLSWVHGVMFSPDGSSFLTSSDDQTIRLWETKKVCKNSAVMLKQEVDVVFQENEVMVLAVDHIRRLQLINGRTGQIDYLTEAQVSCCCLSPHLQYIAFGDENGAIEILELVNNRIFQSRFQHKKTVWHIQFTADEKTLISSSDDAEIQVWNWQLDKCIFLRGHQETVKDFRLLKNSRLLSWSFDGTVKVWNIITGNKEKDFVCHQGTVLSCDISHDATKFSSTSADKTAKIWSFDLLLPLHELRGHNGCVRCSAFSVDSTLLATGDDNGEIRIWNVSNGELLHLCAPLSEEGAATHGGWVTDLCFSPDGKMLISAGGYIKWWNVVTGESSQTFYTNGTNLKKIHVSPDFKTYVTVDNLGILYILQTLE
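System – cell-free apoptosome with Apaf-1, procaspase-3 and caspase-9 · Buffer or medium – pH 7.5 Hepes buffer with CHAPS, BSA, DTT · Also added – cytochrome c with DEVD-Rh110 · Times – 30 min compound preincubation, 50 min activation, room temperature · Technique – Rh110 fluorescence intensity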
GSTO1 inh conf: confirmation of human GSTO1 inhibitors; inhibition, % at 5.96 µM; shares compounds with GSTO1 inh; recombinant GSTO1, probe fluorescence polarization; 54% of 2,400 active; AID 2176;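 active = inhibition above the primary screen's cutoff, its mean inhibition plus 3 SD, cut at about 35% in these data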;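 note: loss of polarization as inhibitors block binding of rhodamine sulfonate ester activity probe; 0% = GSTO1 with DMSO and 100% = wells lacking GSTO1 enzyme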
GSTO1 recomb ABPP: GSTO1 (human) inhibition by gel ABPP | inhibition, % at 1 µM | 30% of 130 active | recombinant GSTO1, gel ABPP SE-Rh probe fluorescence | shares compounds with GSTO1 inh;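 active = inhibition of the enzyme GSTO1 above about 75%, limit read from the data; inactive = inhibition below that limit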
Active calls of the source: *; . = no result shown.

SMILES	TDP2 absorb	CTSL1 counter	GSTO1 inh	PAD4 inh	Apaf1 inhib	GSTO1 inh conf	others
CCOC(=O)C1CCN(C(=O)c2c(C)oc3c2C(=O)c2ccccc2C3=O)CC1	18	16	44*	3	48*	48*
CCOc1ccc(N(CCCCO)C(=S)NC(=O)c2ccc(C)c(Br)c2)cc1	5	4	47*	-4	-10	11
CCN(CC(=O)NCc1ccc(Cl)cc1)C(=O)CSCC(=O)Nc1cccc(C)c1	0	-1	44*	-3	1	8
O=C(CSc1nnc(CNc2ccccc2)o1)c1ccc2c(c1)OCCO2	-4	1	40*	1	3	30
Cc1cc2c(cc1C)C(=O)C(Br)=C(N)C2=O	9	.	.	.	.	.
CCC(C)(C)NC(=O)CN(CC1CCCO1)C(=O)CNS(=O)(=O)c1ccccc1 (stereo not given)	6	-3	9	0	-4	.
Cc1ccc(S(=O)(=O)N(CC2CO2)c2ccccc2[N+](=O)[O-])cc1 (stereo not given)	8	8	78*	-4	-6	93*	GSTO1 recomb ABPP=28
COc1ccc(S(=O)(=O)Nc2ccc(O)c3ccccc23)cc1	42*	-3	70*	7	32	9
O=C(CSc1nnc(-c2cccnc2)n1-c1ccccc1)Nc1ccc2c(c1)OCCO2	-7	.	.	.	.	.
O=C(CSc1nnc(CNC(=O)c2ccccc2)o1)Nc1ccc2c(c1)OCCO2	-5	-3	0	1	-4	.
O=C(Nc1ccccc1)c1cn(CCBr)cn1	-16	-2	62*	0	-27	73*
CCOc1ccc(NC(=O)C(c2ccccn2)N(C(=O)CCl)c2ccc(OCC)cc2)cc1 (stereo not given)	.	-2	43*	-8	.	10
C=C(C)C(=O)NC1=NN(c2ccccc2)C(=O)C1	11	-2	8	5	20	.
C[C@H]1COc2cccc(F)c2S(=O)(=O)N1C	-3	.	.	.	.	.
C/C(=N\Nc1cccc2cccnc12)c1ccc[nH]1	-11	5	47*	-2	7	3
COc1ccc(N(C(=O)CCl)C(C(=O)NCCc2ccccc2)c2cccs2)cc1Cl (stereo not given)	4	-3	89*	10	.	91*	GSTO1 recomb ABPP=92*
CCc1ccc(NC(=O)Cn2c3[n+](c4c(F)c(F)ccc42)CCCCC3)cc1	0	2	77*	-3	20	89*
NC1=NC(=O)/C(=C\c2cc([N+](=O)[O-])ccc2Cl)S1	8	-2	46*	4	-9	11
Cc1cccc(CN2CCN(C(=O)CCl)CC2)c1	14	5	96*	-2	7	99*	GSTO1 recomb ABPP=61
CCOC(=O)C1CSCCS(=O)(=O)N1Cc1ccc(F)cc1 (stereo not given)	-11	.	.	.	.	.
COc1ccc(N[C@@H]2CCN3C(=O)c4ccccc4[C@@H]3C[C@H]2O)cc1	-2	.	.	-3	17	.
NCCCC(C(=O)O)N(C(=O)OCc1ccccc1)C(=O)OCc1ccccc1 (stereo not given)	-10	.	.	.	.	.
O=S(=O)(c1ccc(Cl)cc1)N1CCC2(CC1)CO2	-1	0	96*	-4	5	106*	GSTO1 recomb ABPP=64
COc1ccc(C(C#N)N2N=C(C)CC2c2ccccc2)cc1 (stereo not given)	16	3	-2	2	0	.
COCC(=O)N1CCC(C(=O)NC2CCCc3ccccc32)CC1 (stereo not given)	-3	.	.	.	.	.
SMILES	TDP2 absorb	CTSL1 counter	GSTO1 inh	PAD4 inh	Apaf1 inhib	GSTO1 inh conf	others
N#C/C(=C\c1cc(O)c(O)c(O)c1)C(N)=O	-2	3	59*	10	13	15
CSc1nncc(/C(C)=N\Nc2ccccc2C)n1	-3	2	14	0	33	.
O=c1[nH]c(C2CCN(S(=O)(=O)c3ccccc3C(F)(F)F)CC2)nc2c1nnn2Cc1cccc(F)c1	14	-2	47*	-1	31	50*
CC1(c2nnnn2Cc2ccccc2)CSCC(=O)N1Cc1cccs1 (stereo not given)	-5	.	.	.	.	.
CN1CCN(c2ccc(NC(=O)c3ccc(Oc4ccccc4)cc3)cc2)CC1	8	1	-2	-4	17	.
CC(/C=C1\SC(=S)N(NS(=O)(=O)c2ccccc2)C1=O)=C\c1ccccc1	-9	7	40*	0	-2	32
CCN1CCN(c2ccc(S(=O)(=O)N3CCCCC3)cc2NC(=O)/C=C/c2ccc([N+](=O)[O-])cc2)CC1	10	7	-3	-2	36	.
CCC(=O)OC1(C)C(=O)C=C2C=C(c3ccsc3)OC=C2C1=O (stereo not given)	.	1	40*	-14	18	26
O=C1c2ccccc2C(=O)N1Cc1cc(Cl)c(O)c([N+](=O)[O-])c1	12	-3	-2	-4	5	.
O=C(NCCc1ccc(O)c(O)c1)C1COc2ccccc2O1 (stereo not given)	8	4	55*	-5	15	9
CC1=C(C#N)C(=O)N(C2CCS(=O)(=O)C2)C(=O)/C1=C\c1ccco1 (stereo not given)	.	5	87*	9	54*	73*
Cc1[nH]nc2c1C(c1ccc(F)cc1)N(Cc1ccccc1)C2=O (stereo not given)	-5	.	.	.	.	.
O=S(=O)(O)c1cc(O)c2c(O)c(N=Nc3cc(Cl)ccc3O)c(S(=O)(=O)O)cc2c1	.	2	62*	4	9	73*
CCOC(=O)NC1(NC2CCCCC2)Oc2ccccc2O1	0	-3	52*	5	-15	7
COC(=O)C1CN(Cc2ccc(F)cc2)CCS(=O)(=O)N1Cc1cn(Cc2ccc(F)cc2)nn1 (stereo not given)	4	.	.	.	.	.
COc1ccc(N2C(=O)CSC23C(=O)N2c4c(cccc43)C(C)=CC2(C)C)cc1 (stereo not given)	-17	5	-11	11	11	.
COc1ccc(N2CCN(CCNS(=O)(=O)c3c(C(C)C)cc(C(C)C)cc3C(C)C)CC2)cc1	-5	.	.	.	.	.
CC(=O)Nc1ccc(C(=O)N(C)C(C(=O)Nc2ccc(C)cc2)c2ccccn2)cc1 (stereo not given)	-1	3	6	4	0	.
COC[C@H]1CCCN1c1ccc2c(c1)OCCCN(C1CC1)S2(=O)=O	-3	.	.	.	.	.
COc1ccccc1NC(=O)c1ccccc1Nc1ccccc1	2	2	11	-1	23	.
COc1cc(OC)cc(C(=O)NCCN2C(=O)C3C4C=CC(C4)C3C2=O)c1 (stereo not given)	5	.	.	.	.	.
COc1ccccc1CNC(=O)CN1C(=O)NC(C)(c2ccc(C(C)(C)C)cc2)C1=O (stereo not given)	-4	-7	-8	-2	25	.
COc1ccc(NC(=S)Nc2ccccc2)cc1	3	-6	3	0	0	.
